Data: ChEMBL document CHEMBL5058577, “EUbOPEN Chemogenomics Library 2 (Multiplex)” (2022)

Tested on: HEK-293T
Experiment: Multiplex assay against HEK293T
Type: toxicity, cell-based
Conditions: human
How it was run: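 Live cells were stained at seeding with Hoechst33342, BioTracker Green Microtubule Cytoskeleton Dye, MitoTracker Red and Annexin V Alexa Fluor 680, then imaged on a CQ1 microscope at 37°C and 5% CO2 after compound addition. CellPathfinder machine-learning gating split cells into Hoechst high-intensity objects or normal cells. Normal cells were split into healthy, pyknosed or fragmented nuclei, and pyknosed cells into mitotic or apoptotic. Tubulin, mitochondrial-mass and membrane-permeability phenotypes are per cents of healthy-nucleus cells.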

[1] = 12 h, 1 µM, compound concentration 1 uM, replicate 1
[2] = 12 h, 1 µM, compound concentration 1 uM, replicate 2
[3] = 12 h, 10 µM, compound concentration 10 uM, replicate 1
[4] = 12 h, 10 µM, compound concentration 10 uM, replicate 2
[5] = 24 h, 1 µM, compound concentration 1 uM, replicate 1
[6] = 24 h, 1 µM, compound concentration 1 uM, replicate 2
[7] = 24 h, 10 µM, compound concentration 10 uM, replicate 1
[8] = 24 h, 10 µM, compound concentration 10 uM, replicate 2
[9] = 48 h, 1 µM, compound concentration 1 uM, replicate 1
[10] = 48 h, 1 µM, compound concentration 1 uM, replicate 2
[11] = 48 h, 10 µM, compound concentration 10 uM, replicate 1
[12] = 48 h, 10 µM, compound concentration 10 uM, replicate 2

Cc1cc(NC(=O)NCCN2CCC(O)(Cc3ccccc3)CC2)c2ccccc2n1 [PALOSURAN]
Population Apoptotic (%) [1]: 36%
Population Fragmented Nuclei (%) [1]: 7%
Population Healthy Nuclei (%) [1]: 77%
Population Hoechst High Intensity Objects (%) [1]: 6%
Population Membrane Permeable-Phenotype (%) [1]: 0%
Population Mitochondria Different-Phenotype (%) [1]: 42%
Population Mitotic Cells (%) [1]: 63%
Population Normal (%) [1]: 93%
Population Pyknosed Nuclei (%) [1]: 14%
Population Tubulin-Different-Phenotype (%) [1]: 25%
Total Cell Count [1]: 373
Population Apoptotic (%) [2]: 48%
Population Fragmented Nuclei (%) [2]: 9%
Population Healthy Nuclei (%) [2]: 81%
Population Hoechst High Intensity Objects (%) [2]: 9%
Population Mitochondria Different-Phenotype (%) [2]: 57%
Population Mitotic Cells (%) [2]: 52%
Population Normal (%) [2]: 90%
Population Pyknosed Nuclei (%) [2]: 8%
Population Tubulin-Different-Phenotype (%) [2]: 26%
Total Cell Count [2]: 326
Population Apoptotic (%) [3]: 38%
Population Fragmented Nuclei (%) [3]: 5%
Population Healthy Nuclei (%) [3]: 81%
Population Hoechst High Intensity Objects (%) [3]: 8%
Population Membrane Permeable-Phenotype (%) [3]: 0%
Population Mitochondria Different-Phenotype (%) [3]: 53%
Population Mitotic Cells (%) [3]: 61%
Population Normal (%) [3]: 91%
Population Pyknosed Nuclei (%) [3]: 12%
Population Tubulin-Different-Phenotype (%) [3]: 41%
Total Cell Count [3]: 461
Population Apoptotic (%) [4]: 61%
Population Healthy Nuclei (%) [4]: 75%
Population Mitochondria Different-Phenotype (%) [4]: 76%
Population Mitotic Cells (%) [4]: 38%
Population Pyknosed Nuclei (%) [4]: 18%
Population Tubulin-Different-Phenotype (%) [4]: 42%
Total Cell Count [4]: 346
Population Apoptotic (%) [5]: 17%
Population Fragmented Nuclei (%) [5]: 9%
Population Healthy Nuclei (%) [5]: 78%
Population Hoechst High Intensity Objects (%) [5]: 6%
Population Membrane Permeable-Phenotype (%) [5]: 0%
Population Mitochondria Different-Phenotype (%) [5]: 24%
Population Mitotic Cells (%) [5]: 82%
Population Normal (%) [5]: 93%
Population Pyknosed Nuclei (%) [5]: 11%
Population Tubulin-Different-Phenotype (%) [5]: 19%
Total Cell Count [5]: 511
Population Apoptotic (%) [6]: 46%
Population Fragmented Nuclei (%) [6]: 10%
Population Healthy Nuclei (%) [6]: 76%
Population Hoechst High Intensity Objects (%) [6]: 4%
Population Mitochondria Different-Phenotype (%) [6]: 45%
Population Mitotic Cells (%) [6]: 53%
Population Normal (%) [6]: 95%
Population Pyknosed Nuclei (%) [6]: 13%
Population Tubulin-Different-Phenotype (%) [6]: 14%
Total Cell Count [6]: 343
Population Apoptotic (%) [7]: 35%
Population Fragmented Nuclei (%) [7]: 8%
Population Healthy Nuclei (%) [7]: 79%
Population Hoechst High Intensity Objects (%) [7]: 4%
Population Membrane Permeable-Phenotype (%) [7]: 0%
Population Mitochondria Different-Phenotype (%) [7]: 43%
Population Mitotic Cells (%) [7]: 64%
Population Normal (%) [7]: 95%
Population Pyknosed Nuclei (%) [7]: 11%
Population Tubulin-Different-Phenotype (%) [7]: 32%
Total Cell Count [7]: 598
Population Apoptotic (%) [8]: 51%
Population Fragmented Nuclei (%) [8]: 7%
Population Healthy Nuclei (%) [8]: 83%
Population Hoechst High Intensity Objects (%) [8]: 6%
Population Mitochondria Different-Phenotype (%) [8]: 64%
Population Mitotic Cells (%) [8]: 48%
Population Normal (%) [8]: 93%
Population Pyknosed Nuclei (%) [8]: 9%
Population Tubulin-Different-Phenotype (%) [8]: 26%
Total Cell Count [8]: 396
Population Apoptotic (%) [9]: 19%
Population Fragmented Nuclei (%) [9]: 15%
Population Healthy Nuclei (%) [9]: 79%
Population Hoechst High Intensity Objects (%) [9]: 3%
Population Membrane Permeable-Phenotype (%) [9]: 1%
Population Mitochondria Different-Phenotype (%) [9]: 16%
Population Mitotic Cells (%) [9]: 80%
Population Normal (%) [9]: 96%
Population Pyknosed Nuclei (%) [9]: 5%
Population Tubulin-Different-Phenotype (%) [9]: 12%
Total Cell Count [9]: 938
Population Apoptotic (%) [10]: 32%
Population Fragmented Nuclei (%) [10]: 13%
Population Healthy Nuclei (%) [10]: 81%
Population Membrane Permeable-Phenotype (%) [10]: 0%
Population Mitochondria Different-Phenotype (%) [10]: 24%
Population Mitotic Cells (%) [10]: 67%
Population Tubulin-Different-Phenotype (%) [10]: 15%
Total Cell Count [10]: 552
Population Apoptotic (%) [11]: 29%
Population Fragmented Nuclei (%) [11]: 15%
Population Healthy Nuclei (%) [11]: 75%
Population Hoechst High Intensity Objects (%) [11]: 5%
Population Membrane Permeable-Phenotype (%) [11]: 0%
Population Mitochondria Different-Phenotype (%) [11]: 34%
Population Mitotic Cells (%) [11]: 70%
Population Normal (%) [11]: 94%
Population Pyknosed Nuclei (%) [11]: 8%
Population Tubulin-Different-Phenotype (%) [11]: 17%
Total Cell Count [11]: 874
Population Apoptotic (%) [12]: 41%
Population Fragmented Nuclei (%) [12]: 9%
Population Healthy Nuclei (%) [12]: 84%
Population Hoechst High Intensity Objects (%) [12]: 4%
Population Mitochondria Different-Phenotype (%) [12]: 42%
Population Mitotic Cells (%) [12]: 58%
Population Normal (%) [12]: 95%
Population Pyknosed Nuclei (%) [12]: 6%
Population Tubulin-Different-Phenotype (%) [12]: 19%
Total Cell Count [12]: 570
